Rows were chosen to be rich in hits. Some 2% of all compounds tested hit in one or more screens of this group.
GSTO1 counter: counter-screen for RBBP9 inhibitors: inhibitors of human GSTO1; recombinant GSTO1, activity-based probe fluorescence polarization; inhibition, % at 5.96 µM; AID 1974; hit rate 1.1% among 300,000; P78417;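 active = inhibition above the campaign mean inhibition plus 3 SD, cut at about 35% in these data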;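 also: 0% = GSTO1-1 with DMSO and 100% = wells lacking GSTO1-1 enzyme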
Target sequence (P78417 whole entry, looked up): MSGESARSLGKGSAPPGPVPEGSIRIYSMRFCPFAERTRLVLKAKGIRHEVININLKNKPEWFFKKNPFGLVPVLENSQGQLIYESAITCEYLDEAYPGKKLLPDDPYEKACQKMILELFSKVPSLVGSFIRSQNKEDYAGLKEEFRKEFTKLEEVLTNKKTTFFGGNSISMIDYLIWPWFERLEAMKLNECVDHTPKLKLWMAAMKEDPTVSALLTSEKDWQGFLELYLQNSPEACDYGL
UCH37 inh: blocks the human deubiquitinase UCH37; Q9Y5K5; purified proteasome/UCH37, Ub-AMC cleavage fluorescence; inhibition, % (concentration not given with the values); hit rate 0.33% among 330,000; AID 588478;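 active = mean inhibition over replicate wells above about 20%, limit read from the data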;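 also: 0% = compound-free wells with enzyme and 100% = wells lacking proteasome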
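Test system – human UCH37 enzyme supplied as purified proteasome complex · Incubation – 30 min preincubation with enzyme, 25 min cleavage at room temperature · Detection – AMC fluorescence from Ub-AMC cleavage, excitation 355 nm, emission 460 nm · Benchmarks – no-proteasome wells (full inhibition) and compound-free wells (no inhibition)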
Apaf1 inhib: inhibitors of human Apaf-1 apoptosome | O14727 | reconstituted apoptosome caspase-3 activity, DEVD-Rh110 fluorescence | inhibition, % at 20 µM | hit rate 0.71% among 330,000 | AID 489030; active = inhibition of at least 40% at 20 µM;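 also: plate controls were DMSO wells for no effect and DEVD-CHO caspase inhibitor wells for full effect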
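System: reconstituted apoptosome with Apaf-1, cytochrome c, caspase-9, procaspase-3, dATP; Signal: Rh110 fluorescence intensity; Schedule: 30 min compound preincubation, 50 min activation, room temperature; Reagent: cytochrome c trigger plus (Z-DEVD)2-Rh110 caspase-3 substrate.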
PP5 primary: blocks human protein phosphatase 5 activity; P53041; purified PP5c, OMFP substrate fluorescence; inhibition, % at 6.7 µM; hit rate 0.18% among 320,000; AID 1987;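 active = inhibition above the campaign's mean inhibition across all tested compounds plus 3 SD, cut at about 9.5% in these data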;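 also: 0% = DMSO only and 100% = 100 µM cantharidin control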
Target sequence (P53041 whole entry, looked up): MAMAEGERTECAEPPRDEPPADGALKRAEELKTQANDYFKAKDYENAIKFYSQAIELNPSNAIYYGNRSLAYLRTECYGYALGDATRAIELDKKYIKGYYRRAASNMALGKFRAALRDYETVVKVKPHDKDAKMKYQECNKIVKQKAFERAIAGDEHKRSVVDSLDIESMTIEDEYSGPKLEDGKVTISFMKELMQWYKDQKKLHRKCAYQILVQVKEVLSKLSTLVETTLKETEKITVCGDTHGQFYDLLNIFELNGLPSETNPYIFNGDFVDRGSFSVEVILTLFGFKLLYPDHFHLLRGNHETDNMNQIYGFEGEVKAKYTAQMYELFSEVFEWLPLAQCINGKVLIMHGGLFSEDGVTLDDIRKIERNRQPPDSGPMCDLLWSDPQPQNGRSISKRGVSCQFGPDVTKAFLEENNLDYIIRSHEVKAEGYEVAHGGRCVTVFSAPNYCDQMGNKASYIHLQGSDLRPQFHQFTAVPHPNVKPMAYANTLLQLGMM
PAD4 inh: PAD4 (human) enzyme inhibition; recombinant PAD4, RCA probe fluorescence polarization; inhibition, % at 6.36 µM; hit rate 0.41% among 330,000; AID 485272;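 active = percent inhibition above a cutoff equal to the mean of all tested compounds plus 3 SD, cut at about 15% in these data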;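 also: 0% = PAD4 with RCA probe and DMSO and 100% = probe without PAD4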
Fh CTSL1 inh: blocks F. hepatica cathepsin L1 in PFM18AAP counter-screen; hit rate 0.49% among 300,000; inhibition, % at 5.96 µM; recombinant F. hepatica cathepsin L1, Z-Leu-Arg-MCA fluorescence;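 active = inhibition above the mean of all tested compounds plus 3 SD, set per screening campaign, cut at about 17% in these data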;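 also: 0% = plate median of test compound wells and 100% = 1 µM Z-Phe-Ala-diazomethylketone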
UCH37 confirm: UCH37 Ub-AMC cleavage inhibition, confirmed | hit rate 27% among 480 | shares compounds with UCH37 inh | Proteasome-bound UCH37, Ub-AMC cleavage fluorescence | inhibition, % at 20 µM;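 active = average inhibition over replicates above about 50%, so the earlier screening hit is confirmed, limit read from the data; inactive = the rest, counted as false positives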;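 also: based on cleavage rate fitted by regression over a 30 min kinetic read; 0% = proteasome plus Ub-AMC and 100% = Ub-AMC without proteasome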
Numbers without * were called inactive; · = not tested or not shown.

SMILES	GSTO1 counter	UCH37 inh	Apaf1 inhib	PP5 primary	PAD4 inh	Fh CTSL1 inh	UCH37 confirm
COCCn1c(COc2ccc(C)cc2)nc2ccccc21	4.6	35.6*	1.3	0.8	-3.0	0.2	3.1
O=C(O)C(c1ccccc1)N1C(=O)/C(=C\c2ccc(-c3ccccc3Cl)o2)SC1=S (configuration not stated)	17.9	38.4*	21.8	-0.5	-26.5	3.9	100.4*
CCCCNC(=O)c1cn(CC)c2ccc(S(=O)(=O)N3CCCC3)cc2c1=O	12.1	5.0	4.6	-0.4	-2.5	1.0	·
O=C(NNC(=O)c1ccccc1Cl)c1ccccc1Cl	6.4	2.0	-22.5	0.4	-1.3	1.5	·
Nc1cc(-c2cccc([N+](=O)[O-])c2)[nH]n1	2.3	39.1*	-9.4	-0.9	-1.9	-0.4	5.7
COc1ccc(N(N=C2Sc3ccccc3C2=O)C(C)=O)cc1	·	77.7*	·	·	·	·	29.4
Cn1cccc1/C=C1\SC(=S)N(CC(=O)O)C1=O	-2.1	25.1*	·	-0.9	1.7	7.1	29.8
CC(C)NC(=O)/C(C#N)=C/c1ccc(N(C)C)o1	6.3	32.4*	-7.6	3.5	-3.0	6.0	34.4
O=C(O)CSc1cc(NS(=O)(=O)c2cccc([N+](=O)[O-])c2)c2ccccc2c1O	·	30.5*	·	·	·	·	82.7*
O=C(O)C(c1ccccc1)N1C(=O)/C(=C\c2ccc(-c3ccc(Br)cc3)o2)SC1=S (configuration not stated)	·	·	27.0	·	·	·	·
O=C1C=C(Nc2ccccc2)C(=O)c2ccccc21	32.1	6.2	17.1	1.9	-12.4	1.8	·
Cc1ccccc1-n1c(=O)cc(N2CCc3ccccc3C2)[nH]c1=O	-4.0	27.2*	11.8	4.0	-2.1	0.3	31.8
Cc1ccc(-c2nn(-c3ccccc3)cc2C=NNC(=O)c2ccncc2)o1	·	-110.3	·	·	·	·	·
COc1ccc(C(=O)NCC(=O)NN=C(C)/C=C/c2ccccc2)cc1OC	·	6.0	·	·	·	·	·
COc1cc(C(=O)OC(C)C(=O)NC2CCCCC2C)c([N+](=O)[O-])cc1OC (configuration not stated)	-11.2	3.7	4.9	1.3	-4.7	-0.8	·
COCCCNC(=S)NNC(=O)c1ccc2c(c1)OCO2	3.6	37.3*	2.5	-1.2	-4.0	1.0	21.9
CC1=CC(C)(C)N2C(=O)C3(C(C#N)=C(N)OC4=C3C(=O)CC(C)(C)C4)c3cccc1c32 (configuration not stated)	·	3.6	9.4	·	·	·	·
O=C(Cc1ccc([N+](=O)[O-])cc1)NN=Cc1ccccc1F	·	-0.4	·	·	·	·	·
CCCN(C=Nc1sc2c(c1C#N)CCCCC2)CCC	·	2.5	·	·	·	·	·
O=C(NN=Cc1cc([N+](=O)[O-])ccc1O)/C(=C\c1cccs1)NC(=O)c1ccccc1	·	-0.1	·	·	·	·	·
CCOc1ccc(CNC(=S)NN=Cc2ccncc2)cc1	·	43.8*	·	·	·	·	-11.0
O=C(O)CC1S/C(=N/N=Cc2ccc(-c3ccc(Cl)cc3[N+](=O)[O-])o2)NC1=O (configuration not stated)	·	27.8*	·	·	·	·	17.0
COc1cc(/C=C(\C#N)c2nc3ccccc3s2)cc([N+](=O)[O-])c1O	·	26.3*	19.3	·	·	·	53.0*
S=c1[nH]nc(-c2ccccn2)n1N=Cc1ccc(-c2ccccc2Br)o1	·	7.2	·	·	·	·	·
CCN1/C(=C\C=C(C(C)=O)C(C)=O)Sc2ccccc21	0.7	38.6*	7.8	6.9	-2.9	11.1	39.0
SMILES	GSTO1 counter	UCH37 inh	Apaf1 inhib	PP5 primary	PAD4 inh	Fh CTSL1 inh	UCH37 confirm
CN(C)CCCN(C(=O)c1ccc([N+](=O)[O-])s1)c1nc2cc3c(cc2s1)OCCO3	9.8	56.0*	17.3	2.4	2.0	5.6	4.1
Cc1nn(-c2ccccc2)c(N2CCCC2)c1C=NNC(=O)c1cc(-c2ccccc2)nc2ccccc12	·	3.8	·	·	·	·	·
Cc1ccc(C(=O)NCC(=O)N2CCCCCC2)cc1	4.4	3.9	4.7	-0.6	-2.0	0.3	·
Cc1ccc(-n2c(=O)cc(N3CCc4ccccc4C3)[nH]c2=O)cc1	-6.5	34.3*	-14.4	-1.3	0.3	2.2	31.7
CC(C)(C)C(=O)Nc1ccc(Sc2ccc([N+](=O)[O-])cc2)cc1	-3.4	2.7	5.3	5.3	-1.7	-0.7	·
C(=NN1CCN(C2c3ccccc3-c3ccccc32)CC1)c1ccccn1	·	4.5	·	·	·	·	·
CC(=NOCC(=O)Nn1c(C)nc2ccccc2c1=O)c1ccccc1	·	1.9	·	·	·	·	·
COc1ccc(C(=O)c2ccccc2)c2c(O)ccc(C(=O)c3ccccc3)c12	-4.9	40.7*	11.5	-0.1	-2.2	-3.2	-6.6
N#CC1=C(N)NC(SCC(=O)Nc2ccccc2)=C(C#N)C12CCCC2	-10.6	37.5*	10.8	2.0	-5.7	-0.1	33.9
O=c1[nH]c(NN=Cc2ccc(F)cc2)nc2ccccc12	·	0.9	·	·	·	·	·
CC1(N2CCCCC2)CC2(O)C(=NO)CCCC2=[N+]1[O-] (configuration not stated)	·	0.1	·	·	·	·	·
COc1cc(C=NO)ccc1Oc1ccc([N+](=O)[O-])cc1[N+](=O)[O-]	·	2.0	·	·	·	·	·
CC(=O)N(N=C1Sc2ccccc2C1=O)c1cccc(C)c1	·	80.9*	·	·	·	·	72.0*
CC(=O)[C@H]1[C@@H]2C(=O)N(c3cccc(Cl)c3)C(=O)[C@@H]2[C@H]2c3ccccc3C=CN21	9.4	39.9*	73.0*	0.8	-8.4	11.4	-8.7
CC(C)=CCC(C)(C)C1OCCN1C(=O)c1ccccc1 (configuration not stated)	0.1	63.4*	2.8	-0.2	-6.2	2.0	67.8*
O=C1CSC2=NCN(c3ccc4c(c3)OCO4)CN12	11.5	1.9	2.2	0.2	-0.1	-0.3	·
CC1=Nc2ccccc2/C1=C/c1sc(=S)n(-c2cccc(C(=O)O)c2)c1O	·	26.5*	·	·	·	·	56.7*
CCOC(=O)C1=CC[C@@H](c2ccccc2Cl)N(S(=O)(=O)c2ccc(C)cc2)[C@H]1C(=O)OCC	·	38.0*	5.8	1.8	-1.1	·	-8.6
Cc1ccc(C(=O)NN=Cc2nc3ccccc3n2C)cc1	·	-77.5	·	·	·	·	·
CCOC(=O)c1c(N2C(=O)C3CC(C)=C(C)CC3C2=O)sc(C)c1C (configuration not stated)	-5.5	43.1*	6.8	2.7	-0.7	-1.2	63.9*
CC(=O)N1CCCc2cc(S(=O)(=O)NCCC3=CCCCC3)ccc21	29.7	54.5*	8.9	-1.9	5.7	3.1	76.1*
